These results are taken from ChEMBL document CHEMBL1127859, “Selective inhibition of trypanosomal glyceraldehyde-3-phosphate dehydrogenase by protein structure-based design: toward new drugs for the treatment of sleeping sickness” (J Med Chem, 1994).

Assay [1] is described as follows: Tested for the inhibitory activity against Glycosomal glyceraldehyde 3-phosphate dehydrogenase (gGAPDH) of Trypanosoma brucei. Put shortly:
(§1)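 Recombinant glycosomal GAPDH overexpressed in E. coli and purified. Started with enzyme. Initial rates compared with a 5% DMSO control; NADH absorbance interference checked without enzyme. IC50 from ≥5 concentrations giving 5–80% inhibition.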

Assay [2] addresses Glyceraldehyde-3-phosphate dehydrogenase (Homo sapiens, UniProt P04406). Kind of assay: Tested for the inhibitory activity against Glycosomal glyceraldehyde 3-phosphate dehydrogenase (gGAPDH) of human erythrocyte.
The nature of assay [3]: Tested for the inhibitory activity against Glycosomal glyceraldehyde 3-phosphate dehydrogenase (gGAPDH) of Leishmania mexicana. The method in brief: as §1
Assay [4] can be described thus: Tested for the inhibitory activity against Glycosomal glyceraldehyd 3-phosphate dehydrogenase (gGAPDH) of Trypanosoma brucei. Put shortly:
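Recombinant T. brucei gGAPDH expressed in E. coli. Reaction started with enzyme; NADH absorbance read. Activity from initial rates versus a DMSO-only control. IC50 from at least five inhibitor concentrations giving 5–80% inhibition.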

Chain of Glyceraldehyde-3-phosphate dehydrogenase (P04406 whole entry): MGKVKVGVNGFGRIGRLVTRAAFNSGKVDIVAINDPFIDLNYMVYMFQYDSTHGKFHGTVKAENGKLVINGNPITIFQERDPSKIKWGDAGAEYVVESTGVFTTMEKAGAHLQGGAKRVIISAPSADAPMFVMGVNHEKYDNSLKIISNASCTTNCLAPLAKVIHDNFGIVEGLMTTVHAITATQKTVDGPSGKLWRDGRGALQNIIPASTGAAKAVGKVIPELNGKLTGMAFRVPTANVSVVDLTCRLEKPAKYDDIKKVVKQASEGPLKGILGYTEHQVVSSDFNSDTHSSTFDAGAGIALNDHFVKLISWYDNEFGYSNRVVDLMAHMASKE

On to `Nc1ncnc2c1nc(-c1ccccc1)n2[C@@H]1O[C@H](CO)[C@@H](O)[C@H]1O`, for which the IC50 in assay [1] and in assay [2] was 10 mM in each case.

As to `Nc1ncnc2c1ncn2[C@@H]1O[C@H](CO)[C@@H](O)[C@H]1NC(=O)c1ccccc1`, the IC50 is 6 mM in assay [1], above 10 mM in assay [2] and 3.3 mM in assay [3].

In the case of `Nc1ncnc2c1ncn2[C@@H]1O[C@H](CO)[C@@H](O)[C@H]1NC(=O)c1cccs1`, the IC50 in assay [1] is 5 mM; in assay [2], above 10 mM; in assay [3], 2.4 mM.

On to `COc1cccc(C(=O)N[C@@H]2[C@H](O)[C@@H](CO)O[C@H]2n2cnc3c(N)ncnc32)c1`, for which the IC50 is 2.2 mM in assay [1], above 10 mM in assay [2] and 0.3 mM in assay [3].

Turning to `Nc1ncnc2c1nc(-c1cccs1)n2[C@@H]1O[C@H](CO)C(O)[C@H]1O` (single isomer, unassigned), the IC50 in assay [2] turned out to be 1.3 mM; in assay [3], 0.5 mM; in assay [4] it was 0.6 mM.

For the molecule `Cc1nc(N)c2ncn([C@@H]3O[C@H](CO)[C@@H](O)[C@H]3O)c2n1` [2-METHYLADENOSINE], the IC50 in assay [1] is 8 mM; in assay [2] it was above 10 mM; in assay [3], 6 mM.

For `Nc1ncnc2c1ncn2[C@@H]1O[C@H](CO)[C@@H](O)[C@H]1O` [ADENOSINE], the 50% inhibitory concentration (IC50) was 100 mM in assay [1], 35 mM in assay [2] and 50 mM in assay [3].
